# In ChEMBL document CHEMBL1149910, “2-(6-aryl-3(Z)-hexen-1,5-diynyl)anilines as a new class of potent antitubulin agents” (J Med Chem, 2008):
# Activity calls are given as the source filed them. The calls are words filed in the database; no cut-off is given here.
# Legend:
# HL-60 = experiment: Cytotoxicity against human HL60 cells; type: functional
# Outline: (§1)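 Tested in the NCI in vitro antitumor screening protocol across a tumor cell line panel. GI₅₀ is the concentration producing a 50% reduction in cell growth.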
# DU-145 = experiment: Cytotoxicity against human DU145 cells; type: functional; outline: as §1
# SK-MEL-2 = experiment: Cytotoxicity against human SK-MEL2 cells; type: functional
# Outline: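 Tested in the NCI in vitro antitumor screening protocol against human tumour cell lines.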
# MOLT-4 = experiment: Cytotoxicity against human MOLT4 cells; type: functional; outline: as §1
# MDA-MB-231 [1] = experiment: Cell cycle arrest in human MDA-MB-231 cells assessed as accumulation of >4N cells at 18.0 uM after 72 hrs by flow cytometry; type: functional
# OVCAR-3 = experiment: Cytotoxicity against human OVCAR-3 cells; type: functional; outline: as §1
# OVCAR-5 = experiment: Cytotoxicity against human OVCAR5 cells; type: functional; outline: as §1
# MDA-MB-231 [2] = experiment: Cell cycle arrest in human MDA-MB-231 cells assessed as accumulation at sub-G1 phase at 3.6 uM after 72 hrs by flow cytometry; type: functional
# MDA-MB-435 [3] = experiment: (§2) Cytotoxicity against human MDA-MB-435 cells; type: functional; outline: as §1
# MDA-MB-231 [4] = experiment: Cell cycle arrest in human MDA-MB-231 cells assessed as accumulation at sub-G1 phase at 36.0 uM after 24 hrs by flow cytometry; type: functional
# MDA-MB-231 [5] = experiment: Cell cycle arrest in human MDA-MB-231 cells assessed as accumulation at sub-G1 phase at 36.0 uM after 72 hrs by flow cytometry; type: functional
# [6] = test system: MDA-MB-231 (Homo sapiens); experiment: Induction of apoptosis in human MDA-MB-231 cells assessed as induction of caspase 9 activation at 36 uM after 72 hrs by colorimetric assay relative to control
# BT-549 = experiment: Cytotoxicity against human BT549 cells; type: functional; outline: as §1
# MDA-MB-435 [7] = experiment: as §2; type: functional; outline: as §1; remark: listed apart in the source
# SNB-19 = experiment: Cytotoxicity against human SNB19 cells; type: functional; outline: as §1
# [8] = test system: MDA-MB-231 (Homo sapiens); experiment: Induction of apoptosis in human MDA-MB-231 cells assessed as induction of caspase 3 activation at 36 uM after 72 hrs by colorimetric assay relative to control
# M14 = experiment: Cytotoxicity against human M14 cells; type: functional; outline: as §1
# MDA-MB-231 [9] = experiment: Effect on microtubule depolymerization in human MDA-MB-231 cells assessed as disorganized microtubule cytoskeleton at 3.6 uM after 2 hrs relative to control; type: functional, cell-based
# Outline: (§3)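 MDA-MB-231/ATCC cells grown on glass coverslips (1 × 10⁴ cells) for 24 h, then exposed to 3.6, 9, 18, 27 or 36 µM at 37 °C for 2 h. Fixed in 4% paraformaldehyde, permeabilized with Triton X-100, and immunostained for α-tubulin and ninein with DAPI counterstain. Interphase microtubule networks compared with untreated cells by confocal microscopy.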
# SF-268 = experiment: Cytotoxicity against human SF268 cells; type: functional; outline: as §1
# MDA-MB-231 [10] = experiment: Cell cycle arrest in human MDA-MB-231 cells assessed as accumulation of 2N cells at 36.0 uM after 24 hrs by flow cytometry; type: functional
# HOP-92 = experiment: Cytotoxicity against human HOP92 cells; type: functional; outline: as §1
# MDA-MB-231 [11] = experiment: Cell cycle arrest in human MDA-MB-231 cells assessed as accumulation at sub-G1 phase at 18.0 uM after 72 hrs by flow cytometry; type: functional
# MDA-MB-231 [12] = experiment: Cell cycle arrest in human MDA-MB-231 cells assessed as accumulation of 4N cells at 9.0 uM after 72 hrs by flow cytometry; type: functional
# MDA-MB-231 [13] = experiment: Effect on microtubule depolymerization in human MDA-MB-231 cells at 27 uM after 2 hrs; type: functional, cell-based; outline: as §3
# T47D = experiment: Cytotoxicity against human T47D cells; type: functional; outline: as §1
# IGROV-1 = experiment: Cytotoxicity against human IGROV1 cells; type: functional; outline: as §1
# OVCAR-8 = experiment: Cytotoxicity against human OVCAR8 cells; type: functional; outline: as §1
# K562 [14] = experiment: Cell cycle arrest in human K562 cells assessed as accumulation at S phase at 50 uM after 24 hrs by flow cytometry; type: functional
# Outline: (§4)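 K-562 human leukemia cells were grown in RPMI 1640 with 10% fetal calf serum, glutamine and penicillin/streptomycin at 37 °C in 5% CO₂. Cells were exposed to compound at 50 µM for 24 h, then pelleted and PBS-washed. They were fixed in ice-cold ethanol for 30 min, treated with 1 mg/mL RNase A at 37 °C for 30 min, and stained with propidium iodide and Triton X-100 for 30 min at room temperature in the dark. Per-phase and sub-G1 percentages came from flow cytometry gating.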
# MDA-MB-231 [15] = experiment: Cell cycle arrest in human MDA-MB-231 cells assessed as accumulation of >4N cells at 18.0 uM after 24 hrs by flow cytometry; type: functional
# K562 [16] = experiment: Cell cycle arrest in human K562 cells assessed as accumulation at sub-G1 phase at 50 uM after 24 hrs by flow cytometry; type: functional; outline: as §4
# MDA-MB-231 [17] = experiment: Cell cycle arrest in human MDA-MB-231 cells assessed as accumulation of 4N cells at 36.0 uM after 24 hrs by flow cytometry; type: functional
# MDA-MB-231 [18] = experiment: Effect on regrowth of depolymerized microtubule in human MDA-MB-231 cells after drug withdrawal; type: functional, cell-based; conditions: TDE = time-dependent effect
# Outline: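 MDA-MB-231/ATCC cells on coverslips were treated at 36 µM in DMEM for 2 h at 37 °C, with nocodazole 20 µM and colchicine 5 µM as controls. Drug was then washed out with PBS and cells incubated in prewarmed DMEM at 37 °C. Cells were fixed at set time points and immunostained for α-tubulin and ninein with DAPI counterstain.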
# MDA-MB-231 [19] = experiment: Cell cycle arrest in human MDA-MB-231 cells assessed as accumulation at sub-G1 phase at 18.0 uM after 24 hrs by flow cytometry; type: functional
# MDA-MB-231 [20] = experiment: Effect on microtubule depolymerization in human MDA-MB-231 cells at 18 uM after 2 hrs; type: functional, cell-based; outline: as §3
# MDA-MB-231 [21] = experiment: Cell cycle arrest in human MDA-MB-231 cells assessed as accumulation of >4N cells at 27.0 uM after 72 hrs by flow cytometry; type: functional
# K562 [22] = experiment: Cytotoxicity against human K562 cells; type: functional; outline: as §1
# NCI/ADR-RES = experiment: Cytotoxicity against human NCI/ADR-RES cells; type: functional; outline: as §1
# [23] = read-out: LC50 (the source's name)
smiles,measurement,setting,value
Nc1ccccc1C#C/C=C\C#Cc1ccccc1C(F)(F)F,GI50,HL-60,0.358 µM
same,TGI,HL-60,> 100 µM
same,CC50,HL-60; [23],> 100 µM
same,GI50,DU-145,3.08 µM
same,TGI,DU-145,18.4 µM
same,CC50,DU-145; [23],48.5 µM
same,TGI,SK-MEL-2,26.5 µM
same,CC50,SK-MEL-2; [23],67.2 µM
same,GI50,MOLT-4,> 100 µM
same,TGI,MOLT-4,> 100 µM
same,CC50,MOLT-4; [23],> 100 µM
same,Activity,MDA-MB-231 [1],13%
same,GI50,OVCAR-3,0.631 µM
same,GI50,OVCAR-5,1.35 µM
same,TGI,OVCAR-5,7.02 µM
same,CC50,OVCAR-5; [23],37.5 µM
same,Activity,MDA-MB-231 [2],47.2%
same,GI50,MDA-MB-435 [3],0.398 µM
same,Activity,MDA-MB-231 [4],23.6%
same,Activity,MDA-MB-231 [5],69.3%
same,fold change (FC),[6],3.9
same,GI50,BT-549,0.699 µM
same,TGI,BT-549,17.3 µM
same,CC50,BT-549; [23],43.4 µM
same,GI50,MDA-MB-435 [7],0.4 µM
same,TGI,MDA-MB-435 [7],0.53 µM
same,GI50,SNB-19,11.3 µM
same,TGI,SNB-19,39.9 µM
same,CC50,SNB-19; [23],> 100 µM
same,fold change (FC),[8],3.4
same,GI50,M14,0.372 µM
same,TGI,M14,13.2 µM
same,CC50,M14; [23],49.4 µM
same,Activity,MDA-MB-231 [9],Active
same,GI50,SF-268,0.65 µM
same,TGI,SF-268,19.7 µM
same,CC50,SF-268; [23],64.3 µM
same,Activity,MDA-MB-231 [10],10.4%
same,GI50,HOP-92,20.4 µM
same,TGI,HOP-92,48.6 µM
same,CC50,HOP-92; [23],> 100 µM
same,Activity,MDA-MB-231 [11],62.5%
same,Activity,MDA-MB-231 [12],21.3%
same,Activity,MDA-MB-231 [13],Active
same,GI50,T47D,17 µM
same,TGI,T47D,49.6 µM
same,CC50,T47D; [23],> 100 µM
same,GI50,IGROV-1,0.349 µM
same,TGI,IGROV-1,31.1 µM
same,CC50,IGROV-1; [23],> 100 µM
same,GI50,OVCAR-8,0.962 µM
same,TGI,OVCAR-8,21.5 µM
same,CC50,OVCAR-8; [23],80.7 µM
same,Activity,K562 [14],19.3%
same,Activity,MDA-MB-231 [15],35.1%
same,Activity,K562 [16],19.4%
same,Activity,MDA-MB-231 [17],33.6%
same,Activity,MDA-MB-231 [18],tde
same,Activity,MDA-MB-231 [19],23.5%
same,Activity,MDA-MB-231 [20],Active
same,Activity,MDA-MB-231 [21],12.8%
same,GI50,K562 [22],1 µM
same,TGI,K562 [22],0.845 µM
same,CC50,K562 [22]; [23],62.7 µM
same,GI50,NCI/ADR-RES,0.249 µM
same,TGI,NCI/ADR-RES,0.68 µM
same,CC50,NCI/ADR-RES; [23],28.5 µM
